In ChEMBL document CHEMBL1156985 (Bioorg Med Chem Lett, 2010):

Legend:
[1] = Inhibition of gamma secretase-mediated Abeta40 production
Mus musculus [2] = assay: Inhibition of Abeta40 production in CRND8 mouse plasma at 30 mg/kg, po after 3 hrs; assay type: functional
In short: (§1)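 CRND8 transgenic mice were given a single oral dose of 30 mg/kg. Abeta40 was measured in plasma and brain cortex at 3 h, or at 6 h, after dosing. Results are expressed as percent inhibition of Abeta40.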

[3] = Inhibition of gamma secretase-mediated Abeta40 production by cell based assay
In short: (§2)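 Cell-based assay measuring secreted Abeta40 and Abeta42. IC50 values are the means of two experiments.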

[4] = Inhibition of gamma secretase-mediated Abeta42 production by cell based assay; in short: as §2
Cytochrome P450 3A4 = Cytochrome P450 3A4 (Homo sapiens, UniProt P08684); assay: Inhibition of CYP3A4 preincubated for 30 mins; assay type: ADME
Cytochrome P450 3A4, sequence (P08684 whole entry): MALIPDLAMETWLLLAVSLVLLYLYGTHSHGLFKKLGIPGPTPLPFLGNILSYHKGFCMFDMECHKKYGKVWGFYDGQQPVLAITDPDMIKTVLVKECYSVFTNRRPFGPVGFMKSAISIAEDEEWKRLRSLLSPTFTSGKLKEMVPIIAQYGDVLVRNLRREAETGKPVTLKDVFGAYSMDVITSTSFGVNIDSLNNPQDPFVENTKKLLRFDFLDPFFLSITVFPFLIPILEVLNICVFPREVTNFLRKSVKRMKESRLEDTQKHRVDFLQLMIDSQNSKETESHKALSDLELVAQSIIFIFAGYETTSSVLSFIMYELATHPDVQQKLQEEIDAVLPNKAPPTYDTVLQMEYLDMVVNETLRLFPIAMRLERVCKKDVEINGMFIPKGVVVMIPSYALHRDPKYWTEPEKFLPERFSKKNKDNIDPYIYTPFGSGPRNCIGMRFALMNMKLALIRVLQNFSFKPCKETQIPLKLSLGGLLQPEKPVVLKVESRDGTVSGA

[5] = AUC in CRND8 mouse; assay type: ADME, organism-based; set-up: concentration or dose not given beside the values; settings: plasma
Mus musculus [6] = assay: Inhibition of Abeta40 production in CRND8 mouse brain cortex at 30 mg/kg, po after 3 hrs; assay type: functional; in short: as §1
Mus musculus [7] = assay: Inhibition of Abeta40 production in CRND8 mouse brain cortex at 30 mg/kg, po after 6 hrs; assay type: functional; in short: as §1
Mus musculus [8] = assay: Inhibition of Abeta40 production in CRND8 mouse plasma at 30 mg/kg, po after 6 hrs; assay type: functional; in short: as §1
Mus musculus [9] = assay: Gastrointestinal toxicity in CRND8 mouse at 30 mg/kg, po after 3 hrs; assay type: organism-based; set-up: dose 30 mg/kg, route oral; settings: in vivo

Compound	IC50 [1] [nM]	IC50 [3] [nM]	IC50 [4] [nM]	also measured
C[C@@H]1C[C@](C)(S(=O)(=O)c2ccc(Cl)cc2)c2c(F)ccc(F)c2O1 (relative stereo)	1200	–	–	–
O=S(=O)(c1ccc(Cl)cc1)[C@H]1c2c(F)ccc(F)c2OC[C@@H]1CO (relative stereo)	510	–	–	–
C[C@H]1COc2c(F)ccc(F)c2[C@@]1(C)S(=O)(=O)c1ccc(Cl)cc1 (relative stereo)	110	–	–	–
O=C1CCC2(S(=O)(=O)c3ccc(Cl)cc3)c3c(F)ccc(F)c3OCC2C1 (racemic)	13	17	12	inhibition in vivo at 30 mg/kg (Mus musculus [2]): 19%; IC50 (Cytochrome P450 3A4): 1.2 µM; AUC [5]: 60 ng·h/mL
O=S(=O)(N[C@@H]1CC[C@@]2(S(=O)(=O)c3ccc(Cl)cc3)c3c(F)ccc(F)c3OC[C@H]2C1)c1ccccn1	7.6	68	26	inhibition in vivo at 30 mg/kg (Mus musculus [2]): 19%
O=S(=O)(c1ccc(Cl)cc1)C12CCC(O)CC1COc1c(F)ccc(F)c12 (racemic)	28	25	18	inhibition in vivo at 30 mg/kg (Mus musculus [2]): 44%; inhibition in vivo at 30 mg/kg (Mus musculus [6]): 55%; AUC [5]: 164 ng·h/mL
O=S(=O)(c1ccc(Cl)cc1)C1CCOc2c(F)ccc(F)c21 (racemic)	1600	–	–	–
C[C@H]1COc2c(F)ccc(F)c2[C@@H]1S(=O)(=O)c1ccc(Cl)cc1 (relative stereo)	64	–	–	–
O=S(=O)(N[C@@H]1CC[C@@]2(S(=O)(=O)c3ccc(Cl)cc3)c3c(F)ccc(F)c3OC[C@H]2C1)C1CC1	8.4	9.3	4.3	inhibition in vivo at 30 mg/kg (Mus musculus [7]): 58%; IC50 (Cytochrome P450 3A4): > 30 µM; AUC [5]: 1910 ng·h/mL; inhibition in vivo at 30 mg/kg (Mus musculus [8]): 80%
O=S(=O)(N[C@@H]1CC[C@@]2(S(=O)(=O)c3ccc(Cl)cc3)c3c(F)ccc(F)c3OC[C@H]2C1)C(F)(F)F	27.1	108	46	inhibition in vivo at 30 mg/kg (Mus musculus [2]): 90%; inhibition in vivo at 30 mg/kg (Mus musculus [6]): 42%; IC50 (Cytochrome P450 3A4): > 30 µM; AUC [5]: 5050 ng·h/mL; Activity (Mus musculus [9]): Non-toxic
COC[C@H]1COc2c(F)ccc(F)c2[C@@]1(C)S(=O)(=O)c1ccc(Cl)cc1 (relative stereo)	270	–	–	–
CC1(S(=O)(=O)c2ccc(Cl)cc2)CCOc2c(F)ccc(F)c21 (racemic)	808	–	–	–
NC1CCC2(S(=O)(=O)c3ccc(Cl)cc3)c3c(F)ccc(F)c3OCC2C1 (racemic)	1700	–	–	–
CCC1(S(=O)(=O)c2ccc(Cl)cc2)CC(CO)Oc2c(F)ccc(F)c21 (mixture of isomers)	620	–	–	–
CC(=O)NC1CCC2(S(=O)(=O)c3ccc(Cl)cc3)c3c(F)ccc(F)c3OCC2C1 (racemic)	107	145	107	AUC [5]: 1720 ng·h/mL
CC[C@@H]1C[C@](CC)(S(=O)(=O)c2ccc(Cl)cc2)c2c(F)ccc(F)c2O1 (relative stereo)	830	–	–	–
CCC1(S(=O)(=O)c2ccc(Cl)cc2)CCOc2c(F)ccc(F)c21 (racemic)	72	–	–	–
